# Experimental data as given in PubChem BioAssay AID623961 (The Scripps Research Institute Molecular Screening Center, 2012).
# Where “and” joins values, the source holds several entries; their conditions need not be identical. Equal entries are not always repeated. Calls of active or inactive are those of the source.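 How the source made its calls: active means mean cell viability below 80%; inactive means the rest.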
# Test system: Huh-7.5 Rluc-replicon viability, CellTiter-Glo ATP, 72 h
# Test: cytotoxicity in HCV replicon hepatoma cells, late-stage follow-up, cytotoxicity control for HCV NS3 helicase inhibitor project, cell-based, luminescence (AID 623961)
# Conditions: at 10 µM; stronger effect = lower value
# In short: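 System: Huh-7.5 human hepatoma cells harboring HCV Renilla luciferase replicon / Compound dosing: 10 µM single concentration, 0.5% DMSO / Schedule: cell attachment 4-5 h, compound exposure 72 h at 37 °C, 5% CO2 / Technique: ATP luminescence after 30 min lysis at 23 °C / Read-out: mean % viability / Buffer or medium: fresh growth medium at readout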
row,Compound,viability
1,Cc1ccc2nc(-c3ccc4nc(-c5ccc(NC(=O)c6ccc7nc(-c8ccc(NC(=O)OCC9c%10ccccc%10-c%10ccccc%109)cc8)sc7c6)cc5)sc4c3)sc2c1S(=O)(=O)O,90% (inactive) and 95% (inactive)
2,Cc1ccc2nc(-c3ccc(NC(=O)c4ccc(NS(=O)(=O)c5ccccc5)cc4)cc3)sc2c1S(=O)(=O)O,119% (inactive)
3,COc1ccc2sc(NC(=O)c3ccc4ncsc4c3)nc2c1,50%
4,Cc1ccc2nc(-c3ccc(NC(=O)c4ccc(NC(=O)c5ccccc5)cc4)cc3)sc2c1S(=O)(=O)O,115% (inactive)
5,Cc1ccc2nc(-c3ccc4nc(-c5ccc(NC(=O)c6ccc(N(C)C)cc6)cc5)sc4c3)sc2c1S(=O)(=O)O,94% (inactive)
6,Cc1ccc2nc(-c3ccc4nc(-c5ccc6nc(-c7ccc(N)cc7)sc6c5)sc4c3)sc2c1S(=O)(=O)O,91% (inactive)
7,Cc1ccc2nc(-c3ccc(NC(=S)Nc4ccccc4Br)cc3)sc2c1,39%
8,Cc1ccc2nc(-c3ccc(NC(=O)c4ccc(NC(=O)OCC5c6ccccc6-c6ccccc65)cc4)cc3)sc2c1S(=O)(=O)O,108% (inactive)
9,Cc1ccc2nc(-c3ccc(NC(=O)c4ccc(NC(=O)c5ccc(NC(=O)OCC6c7ccccc7-c7ccccc76)cc5)cc4)cc3)sc2c1S(=O)(=O)O,113% (inactive)
10,Cc1ccc2nc(-c3ccc4nc(-c5ccc6nc(-c7ccc8nc(-c9ccc(N)cc9)sc8c7)sc6c5)sc4c3)sc2c1S(=O)(=O)O,94% (inactive) and 83% (inactive)
11,Cc1ccc2nc(-c3ccc4nc(-c5ccc(NC(=O)c6c(F)cccc6C(F)(F)F)cc5)sc4c3)sc2c1S(=O)(=O)O,122% (inactive)
12,Cc1ccc2nc(-c3ccc4nc(-c5ccc(NC(=O)c6cc(C(F)(F)F)cc(C(F)(F)F)c6)cc5)sc4c3)sc2c1S(=O)(=O)O,122% (inactive)
13,Cc1ccc2nc(-c3ccc4nc(-c5ccc(NC(=O)c6ccc(Br)cc6)cc5)sc4c3)sc2c1S(=O)(=O)O,113% (inactive)
14,COC(=O)c1ccc(C(=O)Nc2ccc(-c3nc4ccc(-c5nc6ccc(C)c(S(=O)(=O)O)c6s5)cc4s3)cc2)cc1,101% (inactive)
15,Cc1ccc2nc(-c3ccc4nc(-c5ccc(NC(=O)c6cc(F)cc(C(F)(F)F)c6)cc5)sc4c3)sc2c1S(=O)(=O)O,113% (inactive)
16,Cc1ccc2nc(-c3ccc(NC(=O)c4ccc(NC(=O)c5ccc(C(F)(F)F)cc5)cc4)cc3)sc2c1S(=O)(=O)O,97% (inactive)
17,Cc1ccc2nc(-c3ccc(NC(=O)c4ccc(C(F)(F)F)cc4)cc3)sc2c1S(=O)(=O)O,102% (inactive)
18,Cc1cc2sc(-c3ccc4nc(-c5ccc(N)cc5)sc4c3)nc2cc1S(=O)(=O)O,87% (inactive)
19,COc1ccc(S(=O)(=O)Nc2ccc(-c3nc4ccc(-c5nc6ccc(C)c(S(=O)(=O)O)c6s5)cc4s3)cc2)cc1,75%
20,Cc1ccc2nc(-c3ccc4nc(-c5ccc(NC(=O)c6cc(F)ccc6C(F)(F)F)cc5)sc4c3)sc2c1S(=O)(=O)O,118% (inactive)
21,Cc1ccc2nc(-c3ccc4nc(-c5ccc(NC(=O)c6ccc7ccccc7c6)cc5)sc4c3)sc2c1S(=O)(=O)O,87% (inactive) and 99% (inactive)
22,Cc1ccc2nc(-c3ccc4nc(-c5ccc(NC(=O)c6cccnc6)cc5)sc4c3)sc2c1S(=O)(=O)O,113% (inactive)
23,Cc1ccc2nc(-c3ccc4nc(-c5ccc(NC(=O)c6cccc(C(F)(F)F)c6F)cc5)sc4c3)sc2c1S(=O)(=O)O,122% (inactive)
24,Cc1ccc2nc(-c3ccc4nc(-c5ccc(NC(=O)c6ccc(C(F)(F)F)c(F)c6)cc5)sc4c3)sc2c1S(=O)(=O)O,129% (inactive)
25,COc1cccc2c(=O)c3cc(Cl)cc(C(=O)Nc4cc(Cl)ccn4)c3[nH]c12,79%
26,Cc1ccc2nc(-c3ccc4nc(-c5ccc(N(C)C(=O)c6ccc7ccccc7c6)cc5)sc4c3)sc2c1S(=O)(=O)O,101% (inactive)
27,Cc1ccc2nc(-c3ccc(NC(=O)c4ccc(NC(=O)Nc5ccccc5)cc4)cc3)sc2c1S(=O)(=O)O,113% (inactive)
